In ChEMBL document CHEMBL4017546, “Small-Molecule Inhibitors of the CD40-CD40L Costimulatory Protein-Protein Interaction” (J Med Chem, 2017):
Values after ≈ are worked out from the molar mass of the structure shown. Active and inactive are the calls of the source. No cut-off for these calls is given here.

Experiments:
CD40-CD40L [1] = molecular target: T1, CD40-CD40L (Homo sapiens, UniProt P25942+P29965); assay: Inhibition of interaction of CD40 in promoter/enhancer region of aicda-fused Ds-Red reporter transfected human B cells with recombinant human CD40L assessed as reduction in CD40L/IL-4-induced B cell activation by measuring AID expression after 2 days by flow cytometric analysis
Method in brief: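 Primary human B cells transduced by spinoculation (1.5 h, 2,500g, 32°C, polybrene 8 µg/mL) with aicda promoter/enhancer–DsRed lentivirus. Cells at 1.25 × 10^5/mL in IMDM with 10% FBS, stimulated with IL-4 and CD40L (each 0.2 µg/mL) plus graded compound for 2 days at 37°C. DsRed read by flow cytometry. Anti-CD40L mAb 33.3 nM and CpG 1 µg/mL as controls; n=3.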

[2] = Solubility of the compound in water; type: physicochemical; settings: buffer
Method in brief: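 Saturated solution in distilled water, concentration measured by C18 HPLC (60:40 water:acetonitrile, 2.0 mM ammonium acetate, UV 254 nm). Calibration standards were made from known amounts dissolved in 20% w/v aqueous HPβCD. Compounds were tested as triethylamine salts unless stated otherwise.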

THP-1 [3] = assay: Cytotoxicity against human THP1 cells assessed as reduction in cell viability at 100 uM after 48 hrs by MTT assay; type: cell-based; settings: thp-1, 48 h
Method in brief: (§1)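 THP-1 cells grown in RPMI-1640 with 10% FBS, starved 24 h in FBS-free medium, then seeded at 50,000 cells/well with compounds diluted in the same medium. Incubated 48 h at 37°C, MTT added for a further half hour, formazan read at 490 nm. Data converted to percent inhibition; duplicate or triplicate wells, at least three independent experiments.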

[4] = molecular target: MAC1-CD40L (Homo sapiens) (UniProt P05107+P11215+P29965); assay: Inhibition of human Fc-conjugated Mac1/FLAG-tagged biotinylated CD40L protein-protein interaction incubated for 1 hr by ELISA-type assay
Method in brief: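 Fc-conjugated Mac-1 coated overnight at 4°C at 0.4 µg/mL; blocked with PBS/Tween/BSA. FLAG-tagged CD40L at 0.2 µg/mL added with graded compound in HEPES binding buffer (pH 7.2) for 1 h. Detection with anti-FLAG HRP/TMB at 450 nm. Data converted to percent inhibition and fitted to a log inhibitor curve.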

[5] = Elimination half life in C57BL6 mouse at 60 mg/kg, sc administered as single dose measured up to 24 hrs by HPLC analysis; type: ADME, organism-based; settings: in vivo, read-out: beta t1/2 (converted)
Method in brief: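 Single s.c. dose of 1.6 mg/mouse (~60 mg/kg) in 250 µL 20% w/v HPβCD to male C57BL/6 mice, 10 weeks old (n = 4). Tail blood (50 µL) drawn at 0, 0.5, 1, 2, 4, 6 and 24 h. Plasma quantified by C18 HPLC (60:40 water:acetonitrile with 2.0 mM ammonium acetate, 254 nm), calibration linear over 1 to 500 µg/mL.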

Salmonella typhimurium = assay: Mutagenicity in Salmonella typhimurium TA100 up to 500 uM measured daily up to day 6 by Ames test; type: toxicity; settings: salmonella enterica subsp. enterica serovar typhimurium
Method in brief: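 Muta-Chromplate Ames format with S. typhimurium TA-100, reconstituted and grown overnight (16–18 h) at 37°C, then added to reaction mixture with compound at 0.1 to 500 μM (DMSO ≤2.5% final). Plated one plate per condition, incubated at 37°C, positive wells counted daily. Controls were background, NaN3 positive and sterility plates; significance from the manufacturer's tables.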

Mus musculus [6] = assay: In vivo inhibition of alloantigen-induced T cell response in sc dosed BALB/c mouse injected with DBA-2 mouse splenocytes assessed as reduction in splenocyte-mediated increase in draining popliteal lymph node cells administered as bid from 1 day before alloantigen challenge to 3 days post alloantigen challenge; type: functional, organism-based
Method in brief: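 Female BALB/c recipients (10–12 weeks) got a footpad injection of 1 × 10^7 splenocytes from male DBA-2 donors. Compound given s.c. at 20–60 mg/kg b.i.d. from day -1 to 3 in 20% HPβCD; MR-1 anti-CD40L (20 mg/kg, days -1 and 0) as positive control. Draining popliteal nodes taken 3 days after challenge and cells counted; n = 3–4 per group, mean ± SD.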

CD40-CD40L [7] = molecular target: T1, CD40-CD40L; assay: Inhibition of interaction of CD40 in human B cells with recombinant human CD40L assessed as reduction in CD40L-induced cell proliferation after 48 hrs by BrdU incorporation-based ELISA
Method in brief: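 CD19+ B cells from healthy-donor PBMC (magnetic bead selection, >90% CD19+) at 2 × 10^5 cells/mL in IMDM with 10% FBS, ITS and rhIL-4 at 0.2 µg/mL. Activated with rhCD154 (MegaCD40L) at 0.1 µg/mL plus graded compound for 48 h. BrdU then added for another 48 h; incorporation read by colorimetric ELISA.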
Target sequence in this assay (P25942 21-277 limits assumed): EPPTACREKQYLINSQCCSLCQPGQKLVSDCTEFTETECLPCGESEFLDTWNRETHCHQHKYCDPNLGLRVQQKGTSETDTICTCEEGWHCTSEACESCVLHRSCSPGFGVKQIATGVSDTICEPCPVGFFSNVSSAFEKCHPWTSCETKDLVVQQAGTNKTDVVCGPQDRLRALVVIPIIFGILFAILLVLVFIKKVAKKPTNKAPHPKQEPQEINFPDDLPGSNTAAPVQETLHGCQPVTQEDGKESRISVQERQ
Target sequence in this assay (P29965 113-261 partner limits assumed): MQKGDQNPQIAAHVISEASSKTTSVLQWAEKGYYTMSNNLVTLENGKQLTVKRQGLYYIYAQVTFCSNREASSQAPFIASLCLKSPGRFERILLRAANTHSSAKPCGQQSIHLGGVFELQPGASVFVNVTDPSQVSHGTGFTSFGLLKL

CD40-CD40L [8] = molecular target: T1, CD40-CD40L; assay: Inhibition of human Fc-conjugated CD40/FLAG-tagged biotinylated CD40L costimulatory protein-protein interaction incubated for 1 hr by ELISA-type assay
Mus musculus [9] = assay: Toxicity in C57BL6 mouse implanted with BALB/c mouse skin graft at 30 mg/kg, sc administered daily for 2 weeks; type: organism-based; settings: in vivo, 336 h
Method in brief: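 C57BL/6 recipients carried full-thickness BALB/c ear skin grafts on the dorsal thorax. They received CTLA4-Ig 250 μg on days 0, 2, 4 and 6, plus compound at 30 mg/kg s.c. daily in 20% w/v HPβCD over two weeks, and were watched for signs of toxicity. 5–8 mice per group.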

CD40-CD40L [10] = molecular target: T1, CD40-CD40L; assay: Inhibition of interaction of CD40 in human THP-1 cells with recombinant human CD40L assessed as reduction in CD40L-induced […] upregulation after 48 hrs by DAPI-staining based flow cytometric analysis; type: cell-based
Method in brief: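 THP-1 cells serum-starved 24 h, then stimulated with rhCD154 (MegaCD40L) at 0.5 µg/mL plus graded compound in FBS-free RPMI for 48 h at 37°C, 5% CO2. Stained for HLA-DR, then DAPI just before flow cytometry. Marker quantified in live (DAPI-negative) cells.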
Target sequence in this assay (P25942 21-277 limits assumed): as the sequence (P25942 21-277 limits assumed) above
Target sequence in this assay (P29965 113-261 partner limits assumed): as the sequence (P29965 113-261 partner limits assumed) above

[11] = Inhibition of human Fc-conjugated TNF-R/FLAG-tagged biotinylated TNFalpha protein-protein interaction incubated for 1 hr by ELISA-type assay
CD40-CD40L [12] = molecular target: T1, CD40-CD40L; assay: Inhibition of interaction of CD40 (unknown origin) transfected in HEK Blue cells with recombinant human CD40L assessed as reduction in CD40L-induced NF-kappaB activation after 18 hrs by spectrophotometry based SEAP reporter gene assay; type: cell-based
CD40-CD40L [13] = molecular target: T1, CD40-CD40L; assay: Ratio of IC50 for human Fc-conjugated CD40/FLAG-tagged biotinylated CD40L costimulatory protein-protein interaction in presence of Triton-X 100 to IC50 for human Fc-conjugated CD40/FLAG-tagged biotinylated CD40L costimulatory protein-protein interaction in absence of Triton-X 100; type: protein assay
Method in brief: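 CD40-Fc (0.3 µg/mL) coated, FLAG-CD40L (0.02 µg/mL) binding, 1 h, anti-FLAG HRP/TMB read at 450 nm. Run with and without the non-ionic detergent Triton X-100 at 0.01% to test for colloidal aggregation. IC50 taken from log inhibitor vs. response fits in each condition.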
Target sequence in this assay (P25942 21-277 limits assumed): as the sequence (P25942 21-277 limits assumed) above
Target sequence in this assay (P29965 113-261 partner limits assumed): as the sequence (P29965 113-261 partner limits assumed) above

Homo sapiens = species on record: Homo sapiens; assay: Selectivity ratio of IC50 for human Fc-conjugated TNF-R/FLAG-tagged biotinylated TNFalpha protein-protein interaction to IC50 for human Fc-conjugated CD40/FLAG-tagged biotinylated CD40L costimulatory protein-protein interaction
Method in brief: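 Cell-free plate binding: TNF-R-Fc and CD40-Fc each coated at 0.3 µg/mL. FLAG-tagged TNF-α or CD40L, each at 0.02 µg/mL, added with graded compound for 1 h in HEPES buffer, pH 7.2. Anti-FLAG HRP/TMB detection at 450 nm. IC50s come from log inhibitor fits.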

THP-1 [14] = assay: Cytotoxicity against human THP1 cells assessed as reduction in cell viability at 100 to 200 uM after 48 hrs by MTT assay; type: cell-based; settings: thp-1, 48 h; method in brief: as §1

Chain of MAC1-CD40L (Homo sapiens) (P05107 whole entry, looked up, other chains not shown): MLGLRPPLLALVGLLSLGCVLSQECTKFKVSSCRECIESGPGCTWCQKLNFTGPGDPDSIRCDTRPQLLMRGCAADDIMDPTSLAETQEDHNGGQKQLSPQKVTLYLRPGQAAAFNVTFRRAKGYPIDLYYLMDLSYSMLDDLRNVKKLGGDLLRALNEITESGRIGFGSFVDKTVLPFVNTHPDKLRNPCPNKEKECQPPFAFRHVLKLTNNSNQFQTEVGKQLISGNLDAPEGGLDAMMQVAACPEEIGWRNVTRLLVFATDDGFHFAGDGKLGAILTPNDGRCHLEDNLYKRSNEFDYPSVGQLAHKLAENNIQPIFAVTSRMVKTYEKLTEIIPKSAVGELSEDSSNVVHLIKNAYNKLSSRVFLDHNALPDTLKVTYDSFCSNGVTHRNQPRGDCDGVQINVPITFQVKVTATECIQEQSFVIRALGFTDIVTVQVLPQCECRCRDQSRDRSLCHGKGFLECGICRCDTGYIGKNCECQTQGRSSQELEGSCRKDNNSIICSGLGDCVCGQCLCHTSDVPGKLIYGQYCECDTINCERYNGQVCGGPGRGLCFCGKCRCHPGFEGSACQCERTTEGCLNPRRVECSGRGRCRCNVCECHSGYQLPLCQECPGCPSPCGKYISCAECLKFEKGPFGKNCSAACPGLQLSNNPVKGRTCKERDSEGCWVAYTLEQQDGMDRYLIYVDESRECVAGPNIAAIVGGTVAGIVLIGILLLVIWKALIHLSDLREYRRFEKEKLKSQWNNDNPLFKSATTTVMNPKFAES
Chain of MAC1-CD40L (Homo sapiens) (P29965 whole entry, looked up, other chains not shown): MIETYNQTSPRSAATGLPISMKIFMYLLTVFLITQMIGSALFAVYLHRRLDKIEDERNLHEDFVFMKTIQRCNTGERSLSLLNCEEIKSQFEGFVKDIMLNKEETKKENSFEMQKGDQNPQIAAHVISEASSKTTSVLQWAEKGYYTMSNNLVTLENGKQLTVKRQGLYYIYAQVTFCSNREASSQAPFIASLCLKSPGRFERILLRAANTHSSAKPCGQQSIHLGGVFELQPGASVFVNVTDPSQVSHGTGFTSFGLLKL

| Molecule | inhibition [4] | IC50 (CD40-CD40L [8]) [µM] | inhibition (CD40-CD40L [8]) | IC50 [11] [µM] | IC50 (CD40-CD40L [12]) [µM] | inhibition (CD40-CD40L [12]) | Ratio IC50 (Homo sapiens) | other results |
| --- | --- | --- | --- | --- | --- | --- | --- | --- |
| COC(=O)c1ccc(C(=O)Nc2ccc(-c3ccc(C(=O)Nc4cccc5cccc(S(=O)(=O)O)c45)cc3)cc2)cc1 | Active | 0.17 | Dose-dependent effect | 992 | 17.1 | Dose-dependent effect |  | IC50 (CD40-CD40L [1]): 4.5 µM; inhibition (CD40-CD40L [1]): Dose-dependent effect; solubility [2]: 240 µM (≈ 139 µg/mL); Activity (THP-1 [3]): Non-Toxic; half-life [5]: 2 h; Activity (Salmonella typhimurium): Non-Toxic; inhibition (Mus musculus [6]): Active; inhibition (CD40-CD40L [7]): Dose-dependent effect; Activity (Mus musculus [9]): Non-Toxic; inhibition (CD40-CD40L [10]): Dose-dependent effect |
| O=C(Nc1ccc(-c2ccc(C(=O)Nc3cccc4cccc(S(=O)(=O)O)c34)cc2)cc1)c1ccc([N+](=O)[O-])cc1 | Active | 0.31 | Dose-dependent effect | > 1000 | 10.3 | Dose-dependent effect |  | IC50 (CD40-CD40L [1]): 13.2 µM; inhibition (CD40-CD40L [1]): Dose-dependent effect; solubility [2]: 7 µM (≈ 3.97 µg/mL); Activity (THP-1 [3]): Non-Toxic; Activity (Salmonella typhimurium): Non-Toxic; inhibition (CD40-CD40L [7]): Dose-dependent effect; inhibition (CD40-CD40L [10]): Dose-dependent effect |
| O=C1OC2(c3ccccc31)c1cc(I)c(O)c(I)c1Oc1c2cc(I)c(O)c1I |  |  |  |  |  |  |  | Ratio IC50 (CD40-CD40L [13]): 1.04 |
| O=C(Nc1ccc2c(O)c(/N=N/c3ccc(/N=N\c4ccc(S(=O)(=O)O)cc4)cc3S(=O)(=O)O)c(S(=O)(=O)O)cc2c1)Nc1ccc2c(O)c(/N=N/c3ccc(/N=N\c4ccc(S(=O)(=O)O)cc4)cc3S(=O)(=O)O)c(S(=O)(=O)O)cc2c1 | Active | 2.26 |  |  | 42.7 | Dose-dependent effect |  |  |
| H-VLQWAEKGYYTMSNN-OH |  | 154 |  |  |  |  |  |  |
| O=C(Nc1ccc(C(=O)Nc2cccc3cccc(S(=O)(=O)O)c23)cc1)c1ccc([N+](=O)[O-])cc1 | Active |  |  | > 1000 |  |  | > 100 |  |
| CSCC[C@H](NC(=O)[C@@H](NC(=O)[C@H](Cc1ccc(O)cc1)NC(=O)[C@H](Cc1ccc(O)cc1)NC(=O)CNC(=O)[C@H](CCCCN)NC(=O)[C@H](CCCCN)NC(=O)[C@H](C)NC(=O)[C@H](Cc1c[nH]c2ccccc12)NC(=O)[C@H](CCC(N)=O)NC(=O)[C@H](CC(C)C)NC(=O)[C@@H](N)C(C)C)[C@@H](C)O)C(=O)N[C@@H](CCCCN)C(=O)N[C@@H](CO)C(=O)N[C@@H](CC(N)=O)C(=O)O |  |  | inactive |  |  |  |  |  |
| Nc1ccc(C(=O)Nc2ccc(-c3ccc(C(=O)Nc4cccc5cccc(S(=O)(=O)O)c45)cc3)cc2)cc1 | Active | 301 |  | 887 |  |  | > 100 | Activity (THP-1 [14]): Toxic |
| O=C(Nc1ccc(-c2ccc(C(=O)Nc3cccc4cccc(S(=O)(=O)O)c34)cc2)cc1)c1ccc2[nH]nnc2c1 |  | 0.99 | Dose-dependent effect | > 1000 |  |  | > 100 |  |
| O=C(Nc1ccc(-c2ccc(C(=O)Nc3ccc(S(=O)(=O)O)c4ccccc34)cc2)cc1)c1ccc([N+](=O)[O-])cc1 |  | 2.33 | Dose-dependent effect | 479 |  |  | > 100 |  |
| O=C(Nc1ccc(-c2ccc(C(=O)Nc3ccc(C(=O)O)c4ccccc34)cc2)cc1)c1ccc([N+](=O)[O-])cc1 | Active | 0.36 | Dose-dependent effect | > 1000 | 9.4 | Dose-dependent effect |  | IC50 (CD40-CD40L [1]): 15.9 µM; inhibition (CD40-CD40L [1]): Dose-dependent effect; solubility [2]: 17 µM (≈ 9.04 µg/mL); Activity (THP-1 [14]): Toxic; inhibition (CD40-CD40L [7]): Dose-dependent effect; inhibition (CD40-CD40L [10]): Dose-dependent effect |
